According to ChEMBL document CHEMBL5038573, “Total Synthesis of Laucysteinamide A, a Monomeric Congener of Somocystinamide A” (J Nat Prod, 2021):

Tests used:
[1] = (§1) Toxicity in brine shrimp assessed as induction of lethality incubated for 24 hrs by microscopic analysis; assay type: organism-based, Artemia salina; details: Artemia salina (brine shrimp)
NCI-H460 = experiment: Cytotoxicity against human NCI-H460 cells assessed as cell growth inhibition incubated for 48 hrs by MTT assay; assay type: functional, cell-based
Outline: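 NCI-H460 cells seeded at 6.66 × 10³ cells/mL in RPMI 1640 with FBS and grown 24 h (37 °C, 5% CO₂). Nine half-log dilutions (top 127–300 μM) added, final 1% v/v DMSO and PEG400, six replicates per concentration. After 48 h, MTT for 25 min, then dissolved in DMSO and read at 570 and 630 nm.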

Artemia salina = experiment: as §1; assay type: organism-based
A549 = experiment: Cytotoxicity against human A549 cells assessed as cell growth inhibition incubated for 48 hrs by MTT assay; assay type: functional, cell-based; details: A549, 48 h
[2] = Homo sapiens, NCI-H460, 48 h, read-out: IC50

Compound | IC50 at 24 h [1] [µM] | IC50 (NCI-H460; [2]) [µM] | IC50 (Artemia salina) | IC50 (A549) [nM] | IC50 (NCI-H460; nci-h460)
C=CC/C=C/N(C)C(=O)CCCCCCCCCC/C=C/[C@@H]1CSC(C)=N1 | > 100 | 20 | – | – | –
CCC/C=C/N(C)C(=O)CCCCCCCCCC/C=C/[C@@H]1CSC(C)=N1 | – | 33 | Not Active | – | –
C=CC/C=C/N(C)C(=O)CCCCCCCC/C=C/[C@H](CSSC[C@@H](/C=C/CCCCCCCCC(=O)N(C)/C=C/CC=C)NC(C)=O)NC(C)=O | > 130 | – | – | 46 | Not Active
C=CC/C=C/N(C)C(=O)CCC | > 100 | > 248 | – | – | –
C=CC/C=C/N(C)C(=O)c1ccccc1 | > 100 | > 300 | – | – | –
